In ChEMBL document CHEMBL2062435, “Synthesis and in vitro antibacterial activity of gemifloxacin derivatives containing a substituted benzyloxime moiety” (2012):
≈ marks a conversion by molar mass, not a printed value.

Columns and labels:
Type in all cases: functional
Staphylococcus aureus [1] = assay: Antimicrobial activity against extended spectrum beta-lactamases-producing methicillin-resistant Staphylococcus aureus 10-15 after 18-24 hrs by two-fold serial dilution method
How it was run: (§1)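 Agar twofold serial dilution MIC against clinical isolates. MIC was taken as the lowest concentration giving complete inhibition of bacterial growth after incubation at 35 °C for 18-24 h.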

Streptococcus pneumoniae [2] = assay: Antimicrobial activity against extended spectrum beta-lactamases-producing Streptococcus pneumoniae 10-4 after 18-24 hrs by two-fold serial dilution method
How it was run: (§2)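 Agar-medium twofold serial dilution against Gram-positive and Gram-negative strains; MIC taken as the lowest compound concentration giving complete inhibition of bacterial growth after incubation at 35 °C for 18-24 h.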

Staphylococcus aureus [3] = assay: Antimicrobial activity against methicillin-resistant Staphylococcus aureus clinical isolate after 18-24 hrs by two-fold serial dilution method; how it was run: as §1
Staphylococcus aureus [4] = assay: Antimicrobial activity against extended spectrum beta-lactamases-producing methicillin-resistant Staphylococcus aureus 10-11 after 18-24 hrs by two-fold serial dilution method; how it was run: as §1
Pseudomonas aeruginosa [5] = assay: Antimicrobial activity against extended spectrum beta-lactamases-producing Pseudomonas aeruginosa 10-15 after 18-24 hrs by two-fold serial dilution method; how it was run: as §2
Pseudomonas aeruginosa [6] = assay: Antimicrobial activity against Pseudomonas aeruginosa 10-12 after 18-24 hrs by two-fold serial dilution method; how it was run: as §2
Enterococcus faecalis [7] = assay: Antimicrobial activity against Enterococcus faecalis 10-6 after 18-24 hrs by two-fold serial dilution method; how it was run: as §2
[8] = test system: Staphylococcus epidermidis; assay: Antimicrobial activity against extended spectrum beta-lactamases-producing methicillin-resistant Staphylococcus epidermidis 10-10 after 18-24 hrs by two-fold serial dilution method; how it was run: as §1
[9] = test system: Staphylococcus epidermidis; assay: Antimicrobial activity against extended spectrum beta-lactamases-producing methicillin-sensitive Staphylococcus epidermidis 10-15 after 18-24 hrs by two-fold serial dilution method; how it was run: as §2
Escherichia coli [10] = assay: Antimicrobial activity against extended spectrum beta-lactamases-producing Escherichia coli 10-3 after 18-24 hrs by two-fold serial dilution method; how it was run: as §2
Escherichia coli [11] = assay: Antimicrobial activity against extended spectrum beta-lactamases-producing Escherichia coli 10-2 after 18-24 hrs by two-fold serial dilution method; how it was run: as §2
[12] = test system: Staphylococcus epidermidis; assay: Antimicrobial activity against extended spectrum beta-lactamases-producing methicillin-sensitive Staphylococcus epidermidis 10-13 after 18-24 hrs by two-fold serial dilution method; how it was run: as §2
Pseudomonas aeruginosa [13] = assay: Antimicrobial activity against extended spectrum beta-lactamases-producing Pseudomonas aeruginosa 10-5 after 18-24 hrs by two-fold serial dilution method; how it was run: as §2
Staphylococcus aureus [14] = assay: Antimicrobial activity against extended spectrum beta-lactamases-producing methicillin-sensitive Staphylococcus aureus 10-13 after 18-24 hrs by two-fold serial dilution method; how it was run: as §2
Pseudomonas aeruginosa [15] = assay: Antimicrobial activity against extended spectrum beta-lactamases-producing Pseudomonas aeruginosa 10-18 after 18-24 hrs by two-fold serial dilution method; how it was run: as §2
[16] = test system: Staphylococcus epidermidis; assay: Antimicrobial activity against extended spectrum beta-lactamases-producing methicillin-resistant Staphylococcus epidermidis 10-13 after 18-24 hrs by two-fold serial dilution method; how it was run: as §1
[17] = test system: Staphylococcus epidermidis; assay: Antimicrobial activity against extended spectrum beta-lactamases-producing methicillin-sensitive Staphylococcus epidermidis 10-11 after 18-24 hrs by two-fold serial dilution method; how it was run: as §2
Pseudomonas aeruginosa [18] = assay: Antimicrobial activity against extended spectrum beta-lactamases-producing Pseudomonas aeruginosa 10-9 after 18-24 hrs by two-fold serial dilution method; how it was run: as §2
Pseudomonas aeruginosa [19] = assay: Antimicrobial activity against extended spectrum beta-lactamases-producing Pseudomonas aeruginosa 10-20 after 18-24 hrs by two-fold serial dilution method; how it was run: as §2
Klebsiella pneumoniae [20] = assay: Antimicrobial activity against extended spectrum beta-lactamases-producing Klebsiella pneumoniae 10-2 after 18-24 hrs by two-fold serial dilution method; how it was run: as §2
Escherichia coli [21] = assay: Antimicrobial activity against Escherichia coli 10-3 after 18-24 hrs by two-fold serial dilution method; how it was run: as §2
Staphylococcus aureus [22] = assay: Antimicrobial activity against Staphylococcus aureus ATCC […] after 18-24 hrs by two-fold serial dilution method; how it was run: as §2
Enterococcus faecium [23] = assay: Antimicrobial activity against Enterococcus faecium 10-5 after 18-24 hrs by two-fold serial dilution method; how it was run: as §2
Escherichia coli [24] = assay: Antimicrobial activity against Escherichia coli 10-2 after 18-24 hrs by two-fold serial dilution method; how it was run: as §2
Escherichia coli [25] = assay: Antimicrobial activity against extended spectrum beta-lactamases-producing Escherichia coli 10-4 after 18-24 hrs by two-fold serial dilution method; how it was run: as §2
Escherichia coli [26] = assay: Antimicrobial activity against Escherichia coli 10-1 after 18-24 hrs by two-fold serial dilution method; how it was run: as §2
Klebsiella pneumoniae [27] = assay: Antimicrobial activity against Klebsiella pneumoniae 10-4 after 18-24 hrs by two-fold serial dilution method; how it was run: as §2
Enterococcus faecalis [28] = assay: Antimicrobial activity against Enterococcus faecalis 10-7 after 18-24 hrs by two-fold serial dilution method; how it was run: as §2
Klebsiella pneumoniae [29] = assay: Antimicrobial activity against Klebsiella pneumoniae 10-3 after 18-24 hrs by two-fold serial dilution method; how it was run: as §2
Klebsiella pneumoniae [30] = assay: Antimicrobial activity against extended spectrum beta-lactamases-producing Klebsiella pneumoniae 10-1 after 18-24 hrs by two-fold serial dilution method; how it was run: as §2
Enterococcus faecalis [31] = assay: Antimicrobial activity against Enterococcus faecalis 10-5 after 18-24 hrs by two-fold serial dilution method; how it was run: as §2
Klebsiella pneumoniae [32] = assay: Antimicrobial activity against extended spectrum beta-lactamases-producing Klebsiella pneumoniae 10-3 after 18-24 hrs by two-fold serial dilution method; how it was run: as §2
Klebsiella pneumoniae [33] = assay: Antimicrobial activity against Klebsiella pneumoniae 10-2 after 18-24 hrs by two-fold serial dilution method; how it was run: as §2
Enterococcus faecium [34] = assay: Antimicrobial activity against Enterococcus faecium 10-9 after 18-24 hrs by two-fold serial dilution method; how it was run: as §2
Escherichia coli [35] = assay: Antimicrobial activity against Escherichia coli ATCC 25922 after 18-24 hrs by two-fold serial dilution method; how it was run: as §2
Staphylococcus aureus [36] = assay: Antimicrobial activity against extended spectrum beta-lactamases-producing methicillin-sensitive Staphylococcus aureus 10-14 after 18-24 hrs by two-fold serial dilution method; how it was run: as §2
Streptococcus pneumoniae [37] = assay: Antimicrobial activity against extended spectrum beta-lactamases-producing Streptococcus pneumoniae 10-1 after 18-24 hrs by two-fold serial dilution method; how it was run: as §2
[38] = test system: Staphylococcus epidermidis; assay: Antimicrobial activity against methicillin-resistant Staphylococcus epidermidis clinical isolate after 18-24 hrs by two-fold serial dilution method

Structure (SMILES)	MIC (Staphylococcus aureus [1]) [µg/mL]	MIC (Streptococcus pneumoniae [2]) [µg/mL]	MIC (Staphylococcus aureus [4]) [µg/mL]	MIC (Pseudomonas aeruginosa [5]) [µg/mL]	MIC (Pseudomonas aeruginosa [6]) [µg/mL]	MIC (Enterococcus faecalis [7]) [µg/mL]	MIC [8] [µg/mL]	MIC [9] [µg/mL]	MIC (Escherichia coli [10]) [µg/mL]	MIC (Escherichia coli [11]) [µg/mL]	MIC [12] [µg/mL]	MIC (Pseudomonas aeruginosa [13]) [µg/mL]	MIC (Staphylococcus aureus [14]) [µg/mL]	MIC (Pseudomonas aeruginosa [15]) [µg/mL]	MIC [16] [µg/mL]	MIC [17] [µg/mL]	MIC (Pseudomonas aeruginosa [18]) [µg/mL]	MIC (Pseudomonas aeruginosa [19]) [µg/mL]	MIC (Klebsiella pneumoniae [20]) [µg/mL]	MIC (Escherichia coli [21]) [µg/mL]	further results
COc1cccc(CO/N=C2\CN(c3nc4c(cc3F)c(=O)c(C(=O)O)cn4C3CC3)CC2CN)c1OC.CS(=O)(=O)O (racemic)	4	0.06	1	8	8	4	0.5	4	32	> 128	0.06	4	0.03	4	0.25	0.25	4	8	> 128	16	MIC50 (Staphylococcus aureus [3]): 1 µg/mL; MIC90 (Staphylococcus aureus [3]): 4 µg/mL; MIC (Staphylococcus aureus [22]): 0.015 µg/mL; MIC (Enterococcus faecium [23]): 4 µg/mL; MIC (Escherichia coli [24]): 16 µg/mL; MIC (Escherichia coli [25]): 2 µg/mL; MIC (Escherichia coli [26]): > 128 µg/mL; MIC (Klebsiella pneumoniae [27]): > 128 µg/mL; MIC (Enterococcus faecalis [28]): 1 µg/mL; MIC (Klebsiella pneumoniae [29]): 2 µg/mL; MIC (Klebsiella pneumoniae [30]): > 128 µg/mL; MIC (Enterococcus faecalis [31]): 0.25 µg/mL; MIC (Klebsiella pneumoniae [32]): > 128 µg/mL; MIC (Klebsiella pneumoniae [33]): 128 µg/mL; MIC (Enterococcus faecium [34]): 4 µg/mL; MIC (Escherichia coli [35]): 0.125 µg/mL; MIC (Staphylococcus aureus [36]): 0.06 µg/mL; MIC (Streptococcus pneumoniae [37]): 0.125 µg/mL
CO/N=C1\CN(c2nc3c(cc2F)c(=O)c(C(=O)O)cn3C2CC2)CC1CN (centres undefined) [GEMIFLOXACIN]	1 (≈ 2.57 µM)	2 (≈ 5.14 µM)	4 (≈ 10.3 µM)	1 (≈ 2.57 µM)	0.03 (≈ 0.077 µM)	8 (≈ 20.5 µM)	2 (≈ 5.14 µM)	16 (≈ 41.1 µM)	2 (≈ 5.14 µM)	16 (≈ 41.1 µM)	1 (≈ 2.57 µM)	0.5 (≈ 1.28 µM)	0.25 (≈ 0.642 µM)	2 (≈ 5.14 µM)	0.5 (≈ 1.28 µM)	16 (≈ 41.1 µM)	0.5 (≈ 1.28 µM)	0.5 (≈ 1.28 µM)	16 (≈ 41.1 µM)	0.5 (≈ 1.28 µM)	MIC50 (Staphylococcus aureus [3]): 2 µg/mL (≈ 5.14 µM); MIC90 (Staphylococcus aureus [3]): 8 µg/mL (≈ 20.5 µM); MIC50 [38]: 0.25 µg/mL (≈ 0.642 µM); MIC90 [38]: 8 µg/mL (≈ 20.5 µM); MIC (Staphylococcus aureus [22]): 0.06 µg/mL (≈ 0.154 µM); MIC (Enterococcus faecium [23]): 8 µg/mL (≈ 20.5 µM); MIC (Escherichia coli [24]): 0.5 µg/mL (≈ 1.28 µM); MIC (Escherichia coli [25]): 8 µg/mL (≈ 20.5 µM); MIC (Escherichia coli [26]): 8 µg/mL (≈ 20.5 µM); MIC (Klebsiella pneumoniae [27]): 32 µg/mL (≈ 82.2 µM); MIC (Enterococcus faecalis [28]): 2 µg/mL (≈ 5.14 µM); MIC (Klebsiella pneumoniae [29]): 8 µg/mL (≈ 20.5 µM); MIC (Klebsiella pneumoniae [30]): 16 µg/mL (≈ 41.1 µM); MIC (Enterococcus faecalis [31]): 1 µg/mL (≈ 2.57 µM); MIC (Klebsiella pneumoniae [32]): 16 µg/mL (≈ 41.1 µM); MIC (Klebsiella pneumoniae [33]): 0.5 µg/mL (≈ 1.28 µM); MIC (Enterococcus faecium [34]): 8 µg/mL (≈ 20.5 µM); MIC (Escherichia coli [35]): 0.03 µg/mL (≈ 0.077 µM); MIC (Staphylococcus aureus [36]): 0.06 µg/mL (≈ 0.154 µM); MIC (Streptococcus pneumoniae [37]): 2 µg/mL (≈ 5.14 µM)
COc1cc(CO/N=C2\CN(c3nc4c(cc3F)c(=O)c(C(=O)O)cn4C3CC3)CC2CN)c([N+](=O)[O-])cc1OC.CS(=O)(=O)O (racemic)	1	0.125	2	32	16	16	1	8	> 128	> 128	0.25	16	0.125	16	1	2	16	32	> 128	32	MIC (Staphylococcus aureus [22]): 0.015 µg/mL; MIC (Enterococcus faecium [23]): 8 µg/mL; MIC (Escherichia coli [24]): 8 µg/mL; MIC (Escherichia coli [25]): 4 µg/mL; MIC (Escherichia coli [26]): > 128 µg/mL; MIC (Klebsiella pneumoniae [27]): > 128 µg/mL; MIC (Enterococcus faecalis [28]): 2 µg/mL; MIC (Klebsiella pneumoniae [29]): 4 µg/mL; MIC (Klebsiella pneumoniae [30]): > 128 µg/mL; MIC (Enterococcus faecalis [31]): 0.125 µg/mL; MIC (Klebsiella pneumoniae [32]): > 128 µg/mL; MIC (Klebsiella pneumoniae [33]): > 128 µg/mL; MIC (Enterococcus faecium [34]): 16 µg/mL; MIC (Escherichia coli [35]): 0.25 µg/mL; MIC (Staphylococcus aureus [36]): 0.125 µg/mL; MIC (Streptococcus pneumoniae [37]): 1 µg/mL
